Experimental data of several laboratories.
Protocols differ between the studies behind these lines.
FLT3 K663Q: Receptor-type tyrosine-protein kinase FLT3 (FLT3, Homo sapiens, UniProt P36888, K663Q)
FLT3 N841I: Receptor-type tyrosine-protein kinase FLT3 (FLT3, Homo sapiens, UniProt P36888, N841I)

CC(C)CC(=O)N1CCc2nc(-c3ccc(Br)cc3)nc(N(C)Cc3ccccc3)c2C1  remaining binding (Receptor-type tyrosine-protein kinase FLT3 (FLT3, Homo sapiens, UniProt P36888, F691L/ITD); cell-free assay; competition with immobilised ligand; 0.1 µM): 68%
Cc1ccc(C(=O)Nc2ccc(CN3CCN(C)CC3)c(C(F)(F)F)c2)cc1C#Cc1cnc2cccnn12  remaining activity (FLT3 K663Q; enzyme activity; inhibitor; 23.5 nM): 6.3%
C[C@@H]1CCN(c2nccc(-c3cnn4ncccc34)n2)C1  remaining binding (FLT3 K663Q; binding; 1 µM): 100%
O=C(c1ccc(Nc2ncc(Cl)c(-c3cc4ccccc4s3)n2)cc1)N1CCC(N2CCCC2)CC1  remaining binding (Receptor-type tyrosine-protein kinase FLT3 (FLT3, Homo sapiens, UniProt P36888, D835V/ITD); binding; competition with immobilised ligand; 1 µM): 7.6%
Nc1ncnc2occ(-c3ccc(NC(=O)Nc4cc(C(F)(F)F)ccc4F)cc3)c12  remaining signal (Receptor-type tyrosine-protein kinase FLT3 (FLT3, Homo sapiens, UniProt P36888, R834Q); cell-free assay; inhibitor; 20 µM): 0%
Cn1nc(C(F)(F)F)cc1-c1cnc(N2CCc3cc(S(=O)(=O)Nc4c(F)cc(Cl)cc4F)cc(N4CCCC4=O)c32)nc1  remaining binding (FLT3 N841I; cell-free assay; competition with immobilised ligand; 1 µM): 94%
Cc1cnc(Nc2ccc(C(=O)N3CCC(N4CCCC4)CC3)cc2)nc1-c1cc2ccccc2s1  remaining binding (Receptor-type tyrosine-protein kinase FLT3 (FLT3, Homo sapiens, UniProt P36888); binding; competition with immobilised ligand; 1 µM): 1.6%
N#Cc1ccc(Nc2ccc3[nH]c(=O)[nH]c3c2)c(Cl)c1  remaining binding (Receptor-type tyrosine-protein kinase FLT3 (FLT3, Homo sapiens, UniProt P36888, D835Y); cell-free assay; competition with immobilised ligand; 1 µM): 94%
F[C@@H]1CCN(c2nccc(-c3cnn4ncccc34)n2)C1  remaining binding (FLT3 N841I; binding; 1 µM): 100%
